Laboratory results from PMC12188530 (RSC Advances, 2025).
Values after ≈ are worked out from the molar mass of the structure shown. Structures can show the parent of a compound that is named as a salt.

Key:
S. aureus ATCC 43300 [1] = assay: Time-kill kinetics; type: cell-based, Staphylococcus aureus; conditions: 2 × MIC; for re-growth of the bacteria: after 24 hours; for log reduction in CFU: within 2 to 4 hours
Procedure, shortened: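 Culture grown to OD600 0.5 (5 × 10^8 CFU mL−1), then diluted 1000-fold in CA-MHB. Test compound added at 2 × MIC, with ciprofloxacin (2 × MIC) and untreated controls. Incubated at 37 °C with 200 rpm shaking and sampled at 0, 2, 4, 8, 12 and 24 h. Samples plated on MHA for 24 h at 37 °C, and CFU mL−1 determined. Run in triplicate.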

[2] = test system: S. aureus ATCC 43300 biofilm; assay: Biofilm growth inhibition assay; type: cell-based, Staphylococcus aureus; conditions: at MIC, 24 hours
Procedure, shortened: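 S. aureus grown in TSB at 37 °C for 24 h, then diluted 1:100 in TSB with 0.1% glucose. […] Planktonic cells removed, wells PBS-washed, dried 10 min and stained with 0.1% crystal violet (10 min, 25 °C). Stain solubilized in 33% acetic acid (30 min, RT, shaking) and read at A600. Percent inhibition calculated against untreated control, in triplicate with three biological replicates.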

[3] = target: T1, S. aureus ATCC 43300 Sortase A (Staphylococcus aureus, UniProt Q2FV99); assay: Sortase A activity assay by FRET; type: biochemical
T1 sequence (Q2FV99 60-206): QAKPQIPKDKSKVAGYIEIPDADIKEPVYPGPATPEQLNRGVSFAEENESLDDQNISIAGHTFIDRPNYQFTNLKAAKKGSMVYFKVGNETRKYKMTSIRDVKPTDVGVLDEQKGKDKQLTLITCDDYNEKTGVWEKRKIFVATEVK

Cytotoxicity assay = type: cell-based; conditions: human, HepG2 cells
S. aureus ATCC 43300 [4] = assay: MIC and MBC by micro broth dilution; type: cell-based, Staphylococcus aureus
S. aureus ATCC 43300 [5] = assay: Thigh infection in a neutropenic mouse; type: in vivo; conditions: BALB/C mice, group n = 4, 100 mg kg^−1 oral
Procedure, shortened: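 Female BALB/c mice, 6–8 weeks old, n = 4 per group, made neutropenic with cyclophosphamide i.p. (150 mg kg−1 on day −4, 100 mg kg−1 on day −1). Right thigh infected i.m. with 5 × 10^5 CFU per mouse. At 4 h, test compound given orally at 100 mg kg−1, alongside vancomycin 100 mg kg−1 oral and a sunflower oil vehicle group. At 24 h, thighs homogenized in PBS and CFU plated on MHA, in triplicate per mouse.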

[6] = test system: S. aureus ATCC 43300 invasion in macrophage (THP1); assay: Macrophage invasion assay; type: cell-based, Staphylococcus aureus; conditions: THP1, MIC and 2 × MIC
[7] = test system: S. aureus ATCC 43300 membrane potential; assay: Membrane potential perturbation assay; type: cell-based, Staphylococcus aureus; conditions: MIC and 2 × MIC
Procedure, shortened: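 Cells pelleted at 2400×g for 10 min and resuspended in PBS at OD600 1.0. DiOC2(3) added to 30 μM final. Cells mixed with test compound at MIC and 2 × MIC. CCCP served as positive control and untreated cells as negative control; n = 3, mean ± SD.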

Sortase A = target: T2, Sortase A (Staphylococcus aureus, UniProt Q2FV99); assay: Fluorescence quenching assay; type: binding; conditions: compounds 0 to 128 μg mL^−1
T2 sequence (Q2FV99 60-206): T1 sequence (Q2FV99 60-206)

[8] = Staphylococcus aureus, ATCC43300, 18 h, S. aureus ATCC 43300, MHB, 37 °C, 18 hours
[9] = Staphylococcus aureus, ATCC43300, 18 h

For `CN(C)CCCN1c2ccccc2Sc2ccc(C(F)(F)F)cc21` [Triflupromazine hydrochloride], the “re-growth of the bacteria” value (S. aureus ATCC 43300 [1]) was “re-growth of the bacteria was observed after 24 hours”, the “log reduction in CFU” value (S. aureus ATCC 43300 [1]) was about 2 log and the biofilm growth inhibition [2] was 19%. For the same compound, the inhibition at 128 µg/mL [3] was 48%, the viability at 24 h, 1 × MIC (Cytotoxicity assay) was 63% and the MIC (S. aureus ATCC 43300 [4]; [8]) was 32 µg/mL.
In the case of `O.O=c1c(O)c(-c2ccc(O)c(O)c2)oc2cc(O)cc(O)c12` [Quercetin hydrate], the “% inhibition” value ([3]; concentration 128 μg mL^−1) is reported as 73%.
In the case of `c1ccc2c(c1)Sc1ccccc1N2CC1CN2CCC1CC2` (centres unmarked) [Mequitazine], the “log reduction in colony-forming units (CFU) from the initial inoculum” value (shortened to “log reduction in colony-forming units”) (S. aureus ATCC 43300 [1]) is reported as at least 3 log, the “time within which the bacteria were eliminated” value (S. aureus ATCC 43300 [1]) is reported as 12 to 24 h and the biofilm growth inhibition [2] is reported as 95%. For the same compound, the inhibition at 128 µg/mL [3] was 64%, the viability at 24 h, 1 × MIC (Cytotoxicity assay) was 30% and the MBC (S. aureus ATCC 43300 [4]; [9]) was 128 µg/mL (≈ 397 µM). The MIC (S. aureus ATCC 43300 [4]; [9]) was 64 µg/mL (≈ 198 µM).
With `CN(C)CCCN1c2ccccc2Sc2ccc(Cl)cc21` [Chlorpromazine hydrochloride] the “log reduction in colony-forming units” value (S. aureus ATCC 43300 [1]) was at least 3 log, the “time within which the bacteria were eliminated” value (S. aureus ATCC 43300 [1]) was 8 to 12 h and the “re-growth of the bacteria” value (S. aureus ATCC 43300 [1]) was “re-growth of the bacteria was observed after 24 hours”. The biofilm growth inhibition [2] was 93%, the inhibition at 128 µg/mL [3] was 49% and the viability at 24 h, 1 × MIC (Cytotoxicity assay) was 28%. The MIC (S. aureus ATCC 43300 [4]; [8]) was 32 µg/mL.
For `CN1CCN(CCCN2c3ccccc3Sc3ccc(Cl)cc32)CC1` [Prochlorperazine dimaleate], the “death during the experiment” value (S. aureus ATCC 43300 [5]) was “One BALB/C died during the experiment”, the “S. aureus ATCC 43300 invasion of macrophages” value [6] was “successfully reduced MRSA invasion of macrophages at 2 × MIC” and the “re-growth of the bacteria” value (S. aureus ATCC 43300 [1]) was “re-growth of the bacteria was observed after 24 hours”. The “log reduction in CFU” value (S. aureus ATCC 43300 [1]) was about 2 log, the biofilm growth inhibition [2] was 67% and the viability at 24 h, 1 × MIC (Cytotoxicity assay) was 86%. For the same compound, the viability at 24 h, 2 × MIC (Cytotoxicity assay) was about 50% and the MIC (S. aureus ATCC 43300 [4]; [8]) was 32 µg/mL.
For `CN(C)C(=O)C(CCN1CCC(O)(c2ccc(Cl)cc2)CC1)(c1ccccc1)c1ccccc1` [Loperamide hydrochloride], the “log reduction in colony-forming units” value (S. aureus ATCC 43300 [1]) was at least 3 log, the “time within which the bacteria were eliminated” value (S. aureus ATCC 43300 [1]) was 8 to 12 h and the “re-growth of the bacteria” value (S. aureus ATCC 43300 [1]) was “re-growth of the bacteria was observed after 24 hours”. For the same compound, the membrane potential disruption [7] was “significant reduction only at 2 × MIC”, the biofilm growth inhibition [2] was 95% and the “dose-dependent quenching of Sortase A fluorescence intensity” value (Sortase A) was “except loperamide hydrochloride”. The “inhibitory activity against the enzyme (in words)” value ([3]; FRET assay) was “except loperamide hydrochloride”, the viability at 24 h, 1 × MIC (Cytotoxicity assay) was 84% and the MIC (S. aureus ATCC 43300 [4]; S. aureus ATCC 43300, MHB, 37 °C, 18 hours) was 64 µg/mL. It also gave an MBC (S. aureus ATCC 43300 [4]; [9]) of 128 µg/mL and an MIC (S. aureus ATCC 43300 [4]; [8]) of 32 µg/mL.
For `CCOC(=O)C1=C(COCCN)NC(C)=C(C(=O)OC)C1c1ccccc1Cl` (centres unmarked) [Amlodipine besylate], the “log reduction in colony-forming units” value (S. aureus ATCC 43300 [1]) was at least 3 log, the “time within which the bacteria were eliminated” value (S. aureus ATCC 43300 [1]) was 4 to 24 h and the biofilm growth inhibition [2] was 40%. For the same compound, the inhibition at 128 µg/mL [3] was 57%, the viability at 24 h, 1 × MIC (Cytotoxicity assay) was 60% and the MBC (S. aureus ATCC 43300 [4]; [9]) was 128 µg/mL. It also gave an MIC (S. aureus ATCC 43300 [4]; [8]) of 64 µg/mL.
